According to ChEMBL document CHEMBL1140801, “Potency and selectivity of P2/P3-modified inhibitors of cysteine proteases from trypanosomes” (Bioorg Med Chem Lett, 2008):

How the values were obtained:
Cruzipain = Cruzipain (Trypanosoma cruzi, UniProt P25779); assay: (§1) Inhibition of Trypanosoma cruzi cruzain
How it was run: (§2)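 Cruzain at 2 nM was added to inhibitor dilutions (10 to 0.01 μM) containing 10 μM Z-Phe-Arg-AMC in buffer A. Progress curves were run for 150 s at room temperature. k_ass came from linear regression when k_obs was linear in [I]. If saturating, k_inact and K_i came from nonlinear fitting to a two-step irreversible inhibition model.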

[1] = target: Cruzipain (Trypanosoma cruzi) (UniProt P25779); assay: as §1; how it was run: as §2
Chain of Cruzipain (Trypanosoma cruzi) (P25779 123-467 limits assumed): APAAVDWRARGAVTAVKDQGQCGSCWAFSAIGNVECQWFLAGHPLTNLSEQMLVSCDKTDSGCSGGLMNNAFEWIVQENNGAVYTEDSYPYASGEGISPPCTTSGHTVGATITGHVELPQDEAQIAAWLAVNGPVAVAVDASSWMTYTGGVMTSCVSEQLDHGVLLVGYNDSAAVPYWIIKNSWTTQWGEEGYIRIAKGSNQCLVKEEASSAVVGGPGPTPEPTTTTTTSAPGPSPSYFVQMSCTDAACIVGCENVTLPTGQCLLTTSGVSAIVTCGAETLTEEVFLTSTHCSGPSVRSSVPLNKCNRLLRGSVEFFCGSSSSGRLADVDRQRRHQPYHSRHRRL

Trypanosoma brucei [2] = assay: (§3) Inhibition of Trypanosoma brucei rhodesain
How it was run: (§4)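 Rhodesain at 2 nM was added to inhibitor dilutions (10 to 0.01 μM) containing 10 μM Z-Phe-Arg-AMC in buffer A. Progress curves were run for 300 s at room temperature. Linear k_obs versus [I] gave k_ass by linear regression. Hyperbolic dependence gave k_inact and K_i by nonlinear fit to a two-step irreversible mechanism.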

[3] = as §3; how it was run: as §4
[4] = target: Cruzipain (Trypanosoma cruzi) (UniProt P25779); assay: Ratio of Kinact to ki of Trypanosoma cruzi cruzain; how it was run: as §2
Trypanosoma brucei [5] = assay: Ratio of Kinact to Ki of Trypanosoma brucei rhodesain; how it was run: as §4
J774 = assay: Cytotoxicity against mouse J774 macrophage; type: cell-based
How it was run: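 J774 macrophages infected with T. cruzi were treated with compound at 10 μM. Macrophage toxicity was scored yes/no alongside macrophage survival in days.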

Trypanosoma brucei [6] = assay: Ratio of Kinact to Ki of Trypanosoma brucei cathepsin B
How it was run: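 TbCatB at 40 nM was added to inhibitor dilutions (10–0.1 μM) containing 10 μM Z-Phe-Arg-AMC in buffer A. Progress curves were run for 300 s at room temperature. For hyperbolic k_obs dependence, k_inact and K_i were fitted by nonlinear regression to a two-step irreversible inhibition equation, with an [S]/K_m correction.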

Trypanosoma cruzi = assay: Antiparasitic activity against Trypanosoma cruzi in J774 macrophage; type: functional
How it was run: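 T. cruzi-infected J774 macrophages exposed to compound at 10 μM; read-out is how many days the macrophages survive, with macrophage toxicity also scored. Untreated infected cultures serve as control.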

Chain of Cruzipain (P25779 whole entry): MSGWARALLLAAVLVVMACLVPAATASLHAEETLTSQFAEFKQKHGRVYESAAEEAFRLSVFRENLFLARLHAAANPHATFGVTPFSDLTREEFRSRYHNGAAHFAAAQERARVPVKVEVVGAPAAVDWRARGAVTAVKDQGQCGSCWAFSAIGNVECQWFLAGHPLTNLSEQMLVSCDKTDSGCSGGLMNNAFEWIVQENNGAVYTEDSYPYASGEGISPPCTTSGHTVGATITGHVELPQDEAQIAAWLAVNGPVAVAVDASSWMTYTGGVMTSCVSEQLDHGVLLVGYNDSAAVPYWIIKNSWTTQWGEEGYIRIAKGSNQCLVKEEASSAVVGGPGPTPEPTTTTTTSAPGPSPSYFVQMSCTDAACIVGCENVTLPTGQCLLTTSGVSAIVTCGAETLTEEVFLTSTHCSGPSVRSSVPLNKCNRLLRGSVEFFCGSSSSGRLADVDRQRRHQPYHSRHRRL

Ki (Cruzipain) [nM]	Kinact [1] [s⁻¹]	Kinact (Trypanosoma brucei [2]) [s⁻¹]	Ki [3] [nM]	Ratio [4] [M⁻¹ s⁻¹]	Ratio (Trypanosoma brucei [5]) [M⁻¹ s⁻¹]	Ka (Trypanosoma brucei [6]) [M⁻¹ s⁻¹]	Ka [4] [M⁻¹ s⁻¹]	Structure (SMILES)	Activity (J774)	Survival (Trypanosoma cruzi) [days]	Ratio (Trypanosoma brucei [6]) [M⁻¹ s⁻¹]	Ka (Trypanosoma brucei [5]) [M⁻¹ s⁻¹]
350	0.012	0.011	30	34000	366000	–	–	Cc1ccc(C[C@H](NC(=O)c2cc(F)cc(F)c2)C(=O)N[C@H](/C=C/S(=O)(=O)c2ccccc2)CCc2ccccc2)cc1	–	–	–	–
19	0.006	0.031	20	311000	1.57e+06	600	–	Cc1ccc(C[C@H](NC(=O)c2ccc3c(c2)OCCO3)C(=O)N[C@H](/C=C/S(=O)(=O)c2ccccc2)CCc2ccccc2)cc1	–	–	–	–
80	0.0056	0.019	85	70000	223000	540	–	O=C(N[C@@H](Cc1ccccc1)C(=O)N[C@H](/C=C/S(=O)(=O)c1ccccc1)CCc1ccccc1)c1ccc2c(c1)OCCO2	–	–	–	–
3600	0.16	–	–	45000	–	800	–	CN1CCN(C(=O)N[C@@H](Cc2cccnc2)C(=O)N[C@H](/C=C/S(=O)(=O)c2ccccc2)CCc2ccccc2)CC1	–	–	–	55000
71	0.001	0.0093	37	14000	252000	650	–	Cc1cccc(C[C@H](NC(=O)c2ccc3c(c2)OCCO3)C(=O)N[C@H](/C=C/S(=O)(=O)c2ccccc2)CCc2ccccc2)c1	–	–	–	–
–	–	0.11	120	–	852000	–	440000	Cc1ccc(C[C@H](NC(=O)N2CCN(C)CC2)C(=O)N[C@H](/C=C/S(=O)(=O)c2ccccc2)CCc2ccccc2)cc1	–	–	10000	–
45	0.0049	0.014	33	109000	420000	–	–	Cc1ccc(C[C@H](NC(=O)c2ccc(C(F)(F)F)cc2)C(=O)N[C@H](/C=C/S(=O)(=O)c2ccccc2)CCc2ccccc2)cc1	–	–	–	–
1700	0.027	0.29	880	16000	327000	60	–	Cc1ccc(C[C@H](NC(=O)c2ccccn2)C(=O)N[C@H](/C=C/S(=O)(=O)c2ccccc2)CCc2ccccc2)cc1	–	–	–	–
150	0.00047	0.0017	280	3100	6000	500	–	O=C(N[C@@H](Cc1cccc(C(F)(F)F)c1)C(=O)N[C@H](/C=C/S(=O)(=O)c1ccccc1)CCc1ccccc1)c1ccccn1	–	–	–	–
280	0.01	0.04	230	36000	173000	100	–	Cc1cccc(C[C@H](NC(=O)c2ccccn2)C(=O)N[C@H](/C=C/S(=O)(=O)c2ccccc2)CCc2ccccc2)c1	–	–	–	–

Structure (SMILES)	Ki (Cruzipain) [nM]	Kinact [1] [s⁻¹]	Kinact (Trypanosoma brucei [2]) [s⁻¹]	Ki [3] [nM]	Ratio [4] [M⁻¹ s⁻¹]	Ratio (Trypanosoma brucei [5]) [M⁻¹ s⁻¹]	Ka (Trypanosoma brucei [6]) [M⁻¹ s⁻¹]	Ka [4] [M⁻¹ s⁻¹]	Activity (J774)	Survival (Trypanosoma cruzi) [days]	Ratio (Trypanosoma brucei [6]) [M⁻¹ s⁻¹]	Ka (Trypanosoma brucei [5]) [M⁻¹ s⁻¹]
O=C(N[C@@H](Cc1ccccc1)C(=O)N[C@H](/C=C/S(=O)(=O)c1ccccc1)CCc1ccccc1)c1ccccn1	250	0.03	0.14	910	120000	150000	70	–	Non-toxic	42	–	–
O=C(N[C@@H](Cc1ccccc1)C(=O)N[C@H](/C=C/S(=O)(=O)c1ccccc1)CCc1ccccc1)c1ccc(C(F)(F)F)cc1	97	0.0097	0.009	87	100000	104000	< 5	–	Non-toxic	8	–	–
Cc1cccc(C[C@H](NC(=O)N2CCN(C)CC2)C(=O)N[C@H](/C=C/S(=O)(=O)c2ccccc2)CCc2ccccc2)c1	3300	0.86	0.088	170	257000	517000	–	–	Non-toxic	42	19000	–
O=C(N[C@@H](Cc1cccc(C(F)(F)F)c1)C(=O)N[C@H](/C=C/S(=O)(=O)c1ccccc1)CCc1ccccc1)c1cc(F)cc(F)c1	–	–	0.0017	33	–	52000	–	–	Non-toxic	23	–	–
CN1CCN(C(=O)N[C@@H](Cc2ccccc2)C(=O)N[C@H](/C=C/S(=O)(=O)c2ccccc2)CCc2ccccc2)CC1 [K-777]	–	–	–	270	–	–	1000	–	Non-toxic	42	–	–
Cc1cccc(C[C@H](NC(=O)c2cc(F)cc(F)c2)C(=O)N[C@H](/C=C/S(=O)(=O)c2ccccc2)CCc2ccccc2)c1	50	0.0052	0.023	–	105000	456000	–	–	Toxic	12	16000	–
O=C(N[C@@H](Cc1ccccc1)C(=O)N[C@H](/C=C/S(=O)(=O)c1ccccc1)CCc1ccccc1)c1cc(F)cc(F)c1	980	0.31	0.021	66	31000	317000	–	–	Toxic	12	–	–
Cc1cccc(C[C@H](NC(=O)c2ccc(C(F)(F)F)cc2)C(=O)N[C@H](/C=C/S(=O)(=O)c2ccccc2)CCc2ccccc2)c1	92	0.0035	0.005	43	38000	116000	–	–	Toxic	8	–	–
CN1CCN(C(=O)N[C@@H](Cc2cccc(C(F)(F)F)c2)C(=O)N[C@H](/C=C/S(=O)(=O)c2ccccc2)CCc2ccccc2)CC1	170	0.009	–	–	53000	–	400	–	Toxic	42	–	81000
